The values that follow come from ChEMBL document CHEMBL2434947, “Probing structural requirements of positive allosteric modulators of the M4 muscarinic receptor” (J Med Chem, 2013).

Molecules are shown by their SMILES. Activity calls are given as the source filed them. The rule behind the calls is not given here.

Assay [1] addresses T1, Muscarinic acetylcholine receptor M4 (Homo sapiens) (UniProt P08173).
T1 sequence (whole entry): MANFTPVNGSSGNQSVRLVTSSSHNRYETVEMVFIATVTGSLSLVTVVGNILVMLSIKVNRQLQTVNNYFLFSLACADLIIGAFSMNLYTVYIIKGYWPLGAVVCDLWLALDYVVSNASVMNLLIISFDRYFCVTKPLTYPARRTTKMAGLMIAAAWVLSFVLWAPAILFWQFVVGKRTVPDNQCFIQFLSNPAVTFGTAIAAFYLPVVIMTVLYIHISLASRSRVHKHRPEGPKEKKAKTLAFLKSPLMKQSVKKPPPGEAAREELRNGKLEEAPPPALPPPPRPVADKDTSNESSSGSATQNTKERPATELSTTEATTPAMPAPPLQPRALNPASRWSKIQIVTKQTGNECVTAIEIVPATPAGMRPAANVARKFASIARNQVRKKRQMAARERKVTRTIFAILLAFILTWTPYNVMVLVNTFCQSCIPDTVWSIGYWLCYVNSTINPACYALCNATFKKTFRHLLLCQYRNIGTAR
Nature of the assay: Binding affinity to human muscarinic M4 receptor expressed in CHO Flp-In cells. It counts as cell-based. A digest of the protocol: (§1)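 Intact FlpIn-CHO cells stably expressing human M4 mAChR; ERK1/2 phosphorylation read-out. A time course first set the incubation time of peak phosphorylation, and concentration-response curves were run at that time. Modulator was titrated against ACh. pKB (allosteric site affinity), τB and composite cooperativity αβ came from an operational model of allosterism. Mean ± SEM from at least three experiments in duplicate.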

Assay [2] has as its target T1, Muscarinic acetylcholine receptor M4 (Homo sapiens). Nature of the assay: Positive allosteric modulation of human muscarinic M4 receptor expressed in CHO Flp-In cells assessed as stimulation of acetylcholine-induced ERK1/2 phosphorylation incubated under green light condition by fluorescence assay.
The target is the same in assay [3]. Put plainly: Positive allosteric modulation of human muscarinic M4 receptor expressed in CHO Flp-In cells assessed as stimulation of acetylcholine-induced ERK1/2 phosphorylation incubated under green light condition by fluorescence assay relative to control. It counts as cell-based. A digest of the protocol: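 ERK1/2 phosphorylation in intact FlpIn-CHO cells stably expressing human M4 mAChR. Modulator was titrated at a fixed EC20 concentration of ACh to give empirical EC50 and Emax (EM′). The incubation time was taken from prior time-course assays of peak phosphorylation. Mean ± SEM from at least three experiments performed in duplicate.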

The target in assay [4] is T2, Muscarinic acetylcholine receptor M4 (Homo sapiens, UniProt P08173).
T2 sequence (P08173 whole entry): T1 sequence (whole entry)
Put plainly: Positive allosteric modulation of human muscarinic M4 receptor expressed in CHO Flp-In cells assessed as stimulation of acetylcholine-induced ERK1/2 phosphorylation incubated under green light condition by fluorescence assay. Format: cell-based. A digest of the protocol: as §1

Assay [5] deals with T1, Muscarinic acetylcholine receptor M4 (Homo sapiens). Nature of the assay: Displacement of [3H]NMS from human muscarinic M4 receptor expressed in CHO Flp-In cells after 4 hrs by scintillation counting analysis. Format: cell-based. On the technique in general: In a radioligand displacement assay an active substance lowers the binding of a labelled ligand.

By Emax is commonly meant the greatest response seen or fitted, relative to the assay's reference. Broadly, the EC50 is the concentration at which the effect is half-maximal. As to `COc1cc(CNC(=O)c2sc3nc(C)cc(C)c3c2N)cc(OC)c1.Cl`, the KB entry in assay [1] was “inactive”. Moreover, in assay [2], the outcome was inactive. Also, the Emax result in assay [3] was “inactive”. For the same molecule, the EC50 result in assay [4] is given as “Not Active”.

The pKb is the Kb on a negative log10 scale, so that one unit is a factor of ten. A higher pKb goes with a low Kb. In assay [1], `COc1ccc(CNC(=O)c2sc3nc(C)cc(C)c3c2N)c(F)c1F` showed a Kb of 1880 nM and a negative-log Kb (pKb) of 5.73. Further, the result in assay [5] was inactive. The Emax in assay [3] was determined as 89%. In addition, in assay [4] (read-out: EC50), the EC50 was found to be 240 nM.

For `COc1ccc(CNC(=O)CSc2nc(C)cc(C)c2C#N)c(F)c1F`, in assay [3], the outcome was inactive.

In assay [1], `Cc1cc(C)c2c(N)c(C(=O)NCc3cc(F)cc(F)c3F)sc2n1` registered a Kb of 1290 nM and a negative-log Kb (pKb) of 5.89. Moreover, in assay [3], the Emax was 85%. In assay [4] (read-out: EC50), the EC50 was found to be 140 nM.

On to `Cc1cc(C)c(C#N)c(SCC(=O)NCc2cc(F)ccc2F)n1`, for which, in assay [3], the result was inactive.

For the molecule `Cc1cc(C)c2c(N)c(C(=O)NCc3cccc(F)c3)sc2n1`, in assay [1], the Kb worked out at 6240 nM and the pKb was determined as 5.21. Moreover, the outcome in assay [5] was inactive. In assay [3], the Emax worked out at 98%. Moreover, the EC50 in assay [4] (read-out: EC50) is 310 nM.

Take `COc1cc(F)c(CNC(=O)c2sc3nc(C)cc(C)c3c2N)cc1F.Cl`: the KB result in assay [1] is “inactive”. Besides, the result in assay [2] was inactive. In addition, the Emax result in assay [3] is “inactive”. The EC50 result in assay [4] is “Not Active”.

Consider `Cc1cc(C)c(C#N)c(SCC(=O)NCc2cccc(F)c2)n1`, for which the outcome in assay [3] was inactive.

In the case of `COc1ccc(CNC(=O)c2sc3nc(C)cc(C)c3c2N)c(F)c1`, in assay [1], the Kb came to 1820 nM and the pKb stood at 5.74. Further, in assay [3], the Emax is 56%. Besides, in assay [4] (read-out: EC50), the concentration giving a half-maximal response (EC50) amounted to 350 nM.

With `Cc1cc(C)c(C#N)c(SCC(=O)NCc2cc(F)c(F)cc2F)n1`, the outcome in assay [3] was inactive.

For the molecule `COc1cc(CNC(=O)c2sc3nc(C)cc(C)c3c2N)cc(OC)c1OC.Cl`, the KB entry in assay [1] was “inactive”. Moreover, the outcome in assay [2] was inactive. The Emax entry in assay [3] is “inactive”. In addition, the EC50 result in assay [4] is listed as “Not Active”.

Turning to `COc1ccc(CNC(=O)c2sc3nc(C)cc(C)c3c2N)cc1F`, in assay [1], the Kb amounted to 2580 nM and the pKb is 5.59. In addition, the outcome in assay [5] was inactive. Also, the maximal response (Emax) in assay [3] was determined as 95%. Also, the EC50 in assay [4] (read-out: EC50) stood at 100 nM.

Take `Cc1cc(C)c2c(N)c(C(=O)NCc3ccccc3F)sc2n1`: in assay [1], the Kb is 1170 nM and the pKb worked out at 5.93. For the same molecule, the Emax in assay [3] stood at 92%. Further, the EC50 in assay [4] (read-out: EC50) came to 130 nM.

Regarding `COc1ccc(CNC(=O)c2sc3nc(C)cc(C)c3c2N)cc1`, in assay [5], the result was inactive. Besides, the Emax in assay [3] was determined as 85%.

For `COc1cc(CNC(=O)CSc2nc(C)cc(C)c2C#N)cc(OC)c1`, the result in assay [3] was inactive.

For `COc1ccc(CNC(=O)CSc2nc(C)cc(C)c2C#N)cc1`, the result in assay [3] was inactive.

For `Cc1cc(C)c(C#N)c(SCC(=O)NCc2ccccc2F)n1`, in assay [3], the outcome was inactive.

`COc1ccccc1CNC(=O)c1sc2nc(C)cc(C)c2c1N.Cl`: the KB result in assay [1] is “inactive”. Moreover, the outcome in assay [2] was inactive. In assay [3], the Emax result is “inactive”. Further, the EC50 entry in assay [4] was “Not Active”.

Regarding `COc1ccc(CNC(=O)c2sc3nc(C)cc(C)c3c2N)cc1OC.Cl`, the KB result in assay [1] is “inactive”. Moreover, in assay [2], the result was inactive. Besides, the Emax result in assay [3] is “inactive”. Besides, in assay [4], the EC50 result is reported as “Not Active”.

As for `Cc1cc(C)c2c(N)c(C(=O)NCc3ccc(F)cc3)sc2n1`, in assay [1], the Kb is 2520 nM and the pKb was found to be 5.6. The result in assay [5] was inactive. In addition, in assay [3], the Emax was 98%. In addition, in assay [4] (read-out: EC50), the EC50 was 220 nM.

Take `COc1cccc(CNC(=O)CSc2nc(C)cc(C)c2C#N)c1`: the outcome in assay [3] was inactive.

With `COc1ccccc1CNC(=O)CSc1nc(C)cc(C)c1C#N`, the result in assay [3] was inactive.

In assay [1], `COc1cccc(CNC(=O)c2sc3nc(C)cc(C)c3c2N)c1` displayed a Kb of 11400 nM and a pKb of 4.95. Also, the Emax in assay [3] was determined as 92%. Moreover, the EC50 in assay [4] (read-out: EC50) stood at 560 nM.

In the case of `Cc1cc(C)c2c(N)c(C(=O)NCc3cccc(F)c3F)sc2n1`, in assay [1], the Kb was found to be 1720 nM and the pKb was 5.76. For the same molecule, the result in assay [5] was inactive. Also, in assay [3], the Emax is 91%. Besides, the EC50 in assay [4] (read-out: EC50) was 110 nM.

In assay [1], `Cc1cc(C)c2c(N)c(C(=O)NCc3cc(F)c(F)cc3F)sc2n1` came in with a Kb of 2320 nM and a pKb of 5.63. Besides, the Emax in assay [3] was found to be 83%. For the same molecule, the EC50 in assay [4] (read-out: EC50) turned out to be 580 nM.

In assay [1], `Cc1cc(C)c2c(N)c(C(=O)NCc3cc(F)ccc3F)sc2n1` returned a Kb of 1690 nM and a pKb of 5.77. The Emax in assay [3] worked out at 85%. In assay [4] (read-out: EC50), the EC50 was 130 nM.
